# Columns and labels:
# [1] = Inhibition of hedgehog signaling pathway in mouse NIH/3T3 cells after 48 hrs by Gli-luciferase reporter gene assay; format: cell-based; details: NIH3T3, 48 h
# Procedure, shortened: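 NIH3T3 cells stably carrying a Gli-luciferase reporter, kept in DMEM + 10% FBS with puromycin. Seeded at 2 × 10⁴ cells/well and cultured overnight at 37 °C, 5% CO₂. Compounds added as an 8-point series (0.05–300 nM) in medium with 0.5% FBS plus Sonic Hedgehog agonist 0.7 µg/mL, n = 4 wells per concentration, 48 h. […] Lysates read by dual-luciferase.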
# [2] = AUC in Sprague-Dawley rat at 1 mg/kg, iv by LC/MS/MS analysis; format: ADME, organism-based; set-up: dose 1 mg/kg, route intravenous; details: plasma
# Procedure, shortened: (§1)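 Sprague-Dawley rats dosed iv at 1 mg/kg (n = 3). Blood samples were centrifuged at 4000 rpm for 5 min at 4 °C to give plasma. PK parameters were derived from plasma concentration-time data by noncompartmental analysis.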
# [3] = Cmax in Sprague-Dawley rat at 1 mg/kg, iv by LC/MS/MS analysis; format: ADME, organism-based; set-up: dose 1 mg/kg, route intravenous; details: in vivo; procedure, shortened: as §1
# [4] = Clearance in Sprague-Dawley rat at 1 mg/kg, iv by LC/MS/MS analysis; format: ADME, organism-based; set-up: dose 1 mg/kg, route intravenous; details: in vivo; procedure, shortened: as §1
# [5] = Elimination half life in Sprague-Dawley rat at 1 mg/kg, iv by LC/MS/MS analysis; format: ADME, organism-based; set-up: dose 1 mg/kg, route intravenous; details: in vivo, read-out: beta t1/2 (converted); procedure, shortened: as §1
# [6] = Apparent volume of distribution in Sprague-Dawley rat at 1 mg/kg, iv by LC/MS/MS analysis; format: ADME, organism-based; set-up: dose 1 mg/kg, route intravenous; details: in vivo, read-out: Vz; procedure, shortened: as §1
# [7] = Mean residence time (0 to t) in Sprague-Dawley rat at 1 mg/kg, iv by LC/MS/MS analysis; format: ADME, organism-based; set-up: dose 1 mg/kg, route intravenous; details: in vivo; procedure, shortened: as §1
IC50 [1],AUC [2],Cmax [3],clearance [4],half-life [5],Vd [6],MRT last [7],SMILES
0.73 nM,–,–,–,–,–,–,Cc1ccc(CN2CCOCC2)cc1NC(=O)c1ccc(Nc2nc(-c3ccccn3)c3cccn3n2)c(F)c1
1.6 nM,1430 ng·h/mL,2440 ng/mL,9.66 mL/min/kg,15.2 h,12.6 L/kg,4.68 h,Cc1cccc(C)c1NC(=O)c1ccc(Nc2nc(-c3ccc(OC(F)(F)F)cc3)c3cccn3n2)cc1
1.2 nM,791 ng·h/mL,1070 ng/mL,21.1 mL/min/kg,1.23 h,2.19 L/kg,1.31 h,Cc1ccc(CN2CCOCC2)cc1NC(=O)c1ccc(Nc2nc(-c3cnn(C)c3)c3cccn3n2)cc1
1.1 nM,1940 ng·h/mL,4190 ng/mL,8.38 mL/min/kg,8.34 h,5.97 L/kg,3.49 h,Cc1ccc(CN2CCOCC2)cc1NC(=O)c1ccc(Nc2nc(-c3ccc(OC(F)(F)F)cc3)c3cccn3n2)cn1
7.5 nM,–,–,–,–,–,–,Cc1ccc(CN2CCN(C)CC2)cc1NC(=O)c1ccc(Nc2nc(-c3cnn(C)c3)c3cccn3n2)cc1
1.6 nM,–,–,–,–,–,–,Cc1cccc(C)c1NC(=O)c1ccc(Nc2nc(C)c(C)c(-c3ccc(OC(F)(F)F)cc3)n2)cc1
8.8 nM,–,–,–,–,–,–,O=C(Nc1cccc(CN2CCOCC2)c1)c1ccc(Nc2nc(-c3ccc(OC(F)(F)F)cc3)c3cccn3n2)cn1
1.6 nM,–,–,–,–,–,–,Cc1ccc(CN2CCOCC2)cc1NC(=O)c1ccc(Nc2nc(-c3cccnc3)c3cccn3n2)cc1
0.62 nM,–,–,–,–,–,–,Cc1ccc(CN2CCCCC2)cc1NC(=O)c1ccc(Nc2nc(-c3ccc(OC(F)(F)F)cc3)c3cccn3n2)cc1
0.97 nM,764 ng·h/mL,637 ng/mL,22 mL/min/kg,1.51 h,2.85 L/kg,1.64 h,Cc1ccc(CN2CCOCC2)cc1NC(=O)c1ccc(Nc2nc(-c3ccccn3)c3cccn3n2)cc1
11.1 nM,–,–,–,–,–,–,Cc1ccc(CN2CCCCC2)cc1NC(=O)c1ccc(Nc2nc(-c3cnn(C)c3)c3cccn3n2)cc1
7.2 nM,2460 ng·h/mL,1250 ng/mL,6.77 mL/min/kg,1.64 h,–,2.23 h,CS(=O)(=O)c1ccc(C(=O)Nc2ccc(Cl)c(-c3ccccn3)c2)c(Cl)c1 [VISMODEGIB]
5.3 nM,–,–,–,–,–,–,CCc1cnc(Nc2ccc(C(=O)Nc3c(C)cccc3C)cc2)nc1-c1ccc(OC(F)(F)F)cc1
1.7 nM,–,–,–,–,–,–,Cc1ccc(CN2CCN(C)CC2)cc1NC(=O)c1ccc(Nc2nc(-c3ccc(OC(F)(F)F)cc3)c3cccn3n2)cc1
12.3 nM,–,–,–,–,–,–,Cc1ccc(CN2CCCC2)cc1NC(=O)c1ccc(Nc2nc(-c3cnn(C)c3)c3cccn3n2)cc1
1.4 nM,–,–,–,–,–,–,Cc1cc(-c2ccc(OC(F)(F)F)cc2)nc(Nc2ccc(C(=O)Nc3c(C)cccc3C)cc2)n1
1.7 nM,–,–,–,–,–,–,Cc1ccc(CN2CCCC2)cc1NC(=O)c1ccc(Nc2nc(-c3ccc(OC(F)(F)F)cc3)c3cccn3n2)cc1
0.83 nM,2230 ng·h/mL,2720 ng/mL,6.9 mL/min/kg,8.86 h,5.23 L/kg,4.83 h,Cc1ccc(CN2CCOCC2)cc1NC(=O)c1ccc(Nc2nc(-c3ccc(OC(F)(F)F)cc3)c3cccn3n2)cc1
1.5 nM,–,–,–,–,–,–,Cc1ccc(CN2CCOCC2)cc1NC(=O)c1ccc(Nc2nc(-c3ccccc3)c3cccn3n2)cc1
1.1 nM,–,–,–,–,–,–,Cc1ccc(CN2CCOCC2)cc1NC(=O)c1ccc(Nc2nc(-c3ccccn3)c3cccn3n2)cn1
0.8 nM,–,–,–,–,–,–,CCCc1cc(-c2ccc(OC(F)(F)F)cc2)nc(Nc2ccc(C(=O)Nc3c(C)cccc3C)cc2)n1

# Reference: ChEMBL document CHEMBL3112570, “Design, synthesis, and evaluation of pyrrolo[2,1-f][1,2,4]triazine derivatives as novel hedgehog signaling pathway inhibitors” (Bioorg Med Chem, 2014)
